Measurements from different studies.
pEC50, pIC50: −log10 of the molar value.

| Compound | tested on | assay | test system | setting | measurement | value |
| --- | --- | --- | --- | --- | --- | --- |
| O=C(/C=C/c1cn(Cc2cn(-c3ccnc4cc(Cl)ccc34)nn2)c2ccccc12)c1ccc(Cl)cc1Cl | Plasmodium falciparum | parasite growth, SYBR Green | 3D7 | 5 µM, blood stage | inhibition | 4.87% |
| CNc1ncc2c(/C=C/C(=O)N3CCC(OC)CC3)nn(CC3CCCO3)c2n1 (stereo not drawn) | FLO-1 | cell growth or viability, resazurin |  | 5 days | pEC50 | < 4.52 |
| Cn1cc2c3c1C(=O)C(NCCc1ccc(O)cc1)=CC3=[N+](C)CC2 | Plasmodium falciparum | parasite growth, SYBR Green | W2 | blood stage | pIC50 | 6.40 |
| O=C(/C=C/c1cn(Cc2cn(-c3ccnc4cc(Cl)ccc34)nn2)c2ccccc12)c1cccc([N+](=O)[O-])c1 | Plasmodium falciparum | parasite growth, SYBR Green | 3D7 | 10 µM, blood stage | inhibition | 36% |
| COC1=CC2=[N+](C)CCc3c[nH]c(c32)C1=O | Plasmodium falciparum | parasite growth, SYBR Green | DD2 | blood stage | pIC50 | 5.79 |
| O=C(/C=C/c1cn(Cc2cn(-c3ccnc4cc(Cl)ccc34)nn2)c2ccccc12)c1ccc(F)cc1 | Plasmodium falciparum | parasite growth, SYBR Green | 3D7 | 10 µM, blood stage | inhibition | 47.1% |
| Nc1ncnc2c1c(/C=C/C(=O)N1CCC(O)CC1)nn2CC1CCCC1 | FLO-1 | cell growth or viability, resazurin |  | 5 days | pEC50 | < 4.52 |
| COCC(=O)N1CCCC(C(=O)NCc2nc(-c3ccccc3)cs2)C1 (racemic) | Plasmodium falciparum | parasite growth, SYBR Green |  | 72 h | pEC50 | 6.82 |
| O=C(/C=C/c1cn(Cc2cn(-c3ccnc4cc(Cl)ccc34)nn2)c2ccccc12)c1ccc([N+](=O)[O-])cc1 | Plasmodium falciparum | parasite growth, SYBR Green | 3D7 | 5 µM, blood stage | inhibition | 3.86% |
| O=C1C=C2NCCc3c[nH]c(c32)C1=O | Plasmodium falciparum | parasite growth, SYBR Green | W2 | blood stage | pIC50 | 4.60 |
| CC1CCN(C(=O)/C=C/c2nn(CC3CCCC3)c3ncnc(N)c23)CC1 | FLO-1 | cell growth or viability, resazurin |  | 5 days | pEC50 | < 4.52 |
| C=CC(=O)NC1CCN(c2ncc3ncnc(Nc4ccc(Oc5ccc6c(c5)ncn6C)c(C)c4)c3n2)CC1 | MDA-MB-453 | cell growth or viability |  |  | pEC50 | 7.45 |
| O=C(NO)c1ccc(CNc2nc3cccc(-c4ccc5c(c4)OCO5)n3n2)cc1 | COLO 205 | cell growth or viability, SRB |  |  | GI50 | 0.63 µM |
| COc1ccc(C(=O)/C=C/c2cn(Cc3cn(-c4ccnc5cc(Cl)ccc45)nn3)c3ccccc23)cc1OC | Plasmodium falciparum | parasite growth, SYBR Green | 3D7 | 5 µM, blood stage | inhibition | -4% |
| CNc1ncc2c(/C=C/C(=O)N3CCC(OC)CC3)nn(CC3CCCCC3)c2n1 | FLO-1 | cell growth or viability, resazurin |  | 5 days | pEC50 | 5.15 |
